Experiment [1] is described as follows: nonspecific flux increase, KCNQ1-free cells – parental CHO cells, counter-screen for KCNQ1 potentiator project (AID 493006;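 active = duplicate-averaged activation above buffer control mean plus 5 SD of those controls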;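 as to activation: fluorescence ratio of max minus min over baseline after K+ and Tl+ depolarization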). The following applies: parental CHO-K1 cells, FluxOR thallium flux, at 10 µM; active compounds read high. An outline of the steps: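 Material: parental CHO-K1 cells, FluxOR dye-loaded; Also added: Potassium/thallium depolarization pulse; Schedule: overnight 37 °C plating, 90 min dye, 20 min dark compound; Signal: kinetic FluxOR fluorescence, 10 s baseline, 110 s after stimulus.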

Experiment [2] addresses Potassium voltage-gated channel subfamily KQT member 1 (Homo sapiens) (UniProt P51787). The experiment in a line: enhancement of KCNQ1 channel thallium flux – FluxOR thallium flux, CHO cells, duplicates, confirmation (AID 493007;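 active = potentiation averaged over duplicate wells exceeding buffer-only control mean by more than 3 SD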;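 as to outcome: cells depolarized by a potassium plus thallium sulfate stimulus after compound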). The note with it: KCNQ1 cell line, FluxOR thallium flux fluorescence, at 10 µM; active compounds read high, % of reference activator effect, buffer zero. An outline of the steps: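 System: KCNQ1-expressing CHO cell line; technique: kinetic thallium influx fluorescence with FluxOR dye, 10 s baseline, 110 s post-stimulus; timing: dye 90 min then compound 20 min, both at room temperature; controls: buffer-only wells as 0% and R-L3 activator as 100%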

Experiment [3] deals with Potassium voltage-gated channel subfamily KQT member 2 (Rattus norvegicus) (UniProt O88943). The experiment in a line: KCNQ2 thallium flux enhancement – KCNQ2-CHO-K1 cells, selectivity assay for KCNQ1 potentiator project (AID 493009).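 Also: assay conditions were tuned for KCNQ1 rather than KCNQ2 modulators; signal is max minus min fluorescence divided by baseline after thallium stimulus.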 The following applies: FluxOR thallium flux fluorescence, at 10 µM; active compounds read high, scaled: buffer 0, activator control 100.
Potassium voltage-gated channel subfamily KQT member 2 (Rattus norvegicus), sequence (O88943 whole entry, looked up): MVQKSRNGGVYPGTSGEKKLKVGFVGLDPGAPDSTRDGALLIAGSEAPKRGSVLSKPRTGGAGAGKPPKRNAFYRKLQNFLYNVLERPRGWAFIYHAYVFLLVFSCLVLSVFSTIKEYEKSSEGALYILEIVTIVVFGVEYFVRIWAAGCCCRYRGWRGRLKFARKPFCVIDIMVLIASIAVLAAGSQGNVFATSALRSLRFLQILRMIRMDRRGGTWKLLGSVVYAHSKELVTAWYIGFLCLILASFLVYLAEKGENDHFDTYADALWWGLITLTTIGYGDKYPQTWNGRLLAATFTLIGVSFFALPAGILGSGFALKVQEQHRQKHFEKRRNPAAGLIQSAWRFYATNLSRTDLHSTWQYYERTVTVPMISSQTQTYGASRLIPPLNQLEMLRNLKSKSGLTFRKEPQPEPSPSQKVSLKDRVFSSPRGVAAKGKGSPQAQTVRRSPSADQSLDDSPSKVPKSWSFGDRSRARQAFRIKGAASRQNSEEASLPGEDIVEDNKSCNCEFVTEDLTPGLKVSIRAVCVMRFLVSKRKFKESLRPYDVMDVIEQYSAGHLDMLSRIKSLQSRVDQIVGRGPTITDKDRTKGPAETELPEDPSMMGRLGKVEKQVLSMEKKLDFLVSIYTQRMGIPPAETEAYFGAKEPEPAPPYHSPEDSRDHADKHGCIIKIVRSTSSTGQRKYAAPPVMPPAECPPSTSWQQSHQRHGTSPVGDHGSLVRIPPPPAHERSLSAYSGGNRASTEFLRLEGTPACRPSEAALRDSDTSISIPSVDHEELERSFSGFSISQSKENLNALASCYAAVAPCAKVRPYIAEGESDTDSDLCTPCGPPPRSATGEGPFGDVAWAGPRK
For experiment [4], the target named is Potassium voltage-gated channel subfamily KQT member 1 (Homo sapiens) (UniProt P51787). The experiment in a line: KCNQ1 activators by electrophysiology – IonWorks patch clamp, KCNQ1-CHO cells, orthogonal assay for KCNQ1 potentiator project, confirmation (AID 493184;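 active = current rise at least 3 SD above the untreated control mean in each of two repeat wells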). The note with it: automated patch clamp current, at 10 µM; active compounds read high. The method, boiled down:
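Test system: KCNQ1-expressing CHO cells. Medium: pH 7.4 external bath. Probe or stimulus: voltage step from -90 mV holding to +40 mV, 2,000 ms. Compound: 10 µM final, single point. Detection: automated perforated-patch electrophysiology. Read-out: percent current increase versus pre-compound level. Repeats: two replicates.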

Calls of active or inactive are those of the source.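 The calls were made as follows, unless noted: active = mean duplicate potentiation above the buffer control mean plus 5 SD of buffer wells; inactive = the rest.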

Potassium voltage-gated channel subfamily KQT member 1 (Homo sapiens), sequence (P51787 whole entry, looked up): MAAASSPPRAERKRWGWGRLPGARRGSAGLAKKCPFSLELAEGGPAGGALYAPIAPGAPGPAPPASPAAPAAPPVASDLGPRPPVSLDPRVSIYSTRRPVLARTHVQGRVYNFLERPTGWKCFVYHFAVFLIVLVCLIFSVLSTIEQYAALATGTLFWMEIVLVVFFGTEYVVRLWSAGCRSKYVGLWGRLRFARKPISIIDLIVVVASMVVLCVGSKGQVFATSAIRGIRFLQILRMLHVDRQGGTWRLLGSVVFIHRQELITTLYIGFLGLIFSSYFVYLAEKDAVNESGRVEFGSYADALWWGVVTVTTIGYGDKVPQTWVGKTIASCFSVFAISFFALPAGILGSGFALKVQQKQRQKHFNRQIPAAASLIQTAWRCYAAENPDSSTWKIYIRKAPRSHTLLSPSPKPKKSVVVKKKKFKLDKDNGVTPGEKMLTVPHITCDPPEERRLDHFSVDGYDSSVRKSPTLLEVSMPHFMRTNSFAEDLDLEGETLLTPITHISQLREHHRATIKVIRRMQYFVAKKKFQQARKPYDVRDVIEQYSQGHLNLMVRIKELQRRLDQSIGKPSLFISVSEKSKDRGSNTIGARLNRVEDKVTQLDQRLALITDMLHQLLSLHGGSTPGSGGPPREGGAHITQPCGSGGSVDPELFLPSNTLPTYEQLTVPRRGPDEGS

Consider `COc1cc(/C=C2\C(=O)N(C)C(=S)N2C)ccc1O`, for which the result in experiment [1], in experiment [2], in experiment [3] and in experiment [4] was inactive.
With `CCC(C)c1ccccc1NC(=S)NC(=O)c1ccco1` (centres undefined), in experiment [1], the activation was 400% (active). Also, the results for the potentiation in experiment [2] and in experiment [3] were 114% (active) and 431% (active), respectively. In experiment [4], the result was inactive.
Consider `CCCCOC(=O)c1ccc(NC(=S)NC(=O)c2c(Cl)cnn2CC)cc1`, for which the activation in experiment [1] was 208% (active). For the same compound, the potentiation was 196% (active) in experiment [2] and 298% (active) in experiment [3]. Also, the result in experiment [4] was inactive.
With `O=C(NC(=S)Nc1ccc(C(F)(F)F)cc1)c1csnn1`, the activation in experiment [1] was 590% (active). The potentiation in experiment [2] was 269% (active); in experiment [3], 555% (active). The result in experiment [4] was inactive.
The matching figures for `Cc1ccc(C(=O)NC(=S)N(C)Cc2ccccc2)cc1`: 146% (active), 46% (active), 178% (active) and “inactive”.
As for `COc1ccccc1/C=C1\N=C(C(C)(C)C)OC1=O`, the result in experiment [1], in experiment [2], in experiment [3] and in experiment [4] was inactive.
In the case of `CCOC(=O)c1c(-c2ccccc2)csc1NC(=S)NC`, the activation in experiment [1] is 286% (active). The potentiation was 130% (active) in experiment [2] and 324% (active) in experiment [3]. Also, in experiment [4], the result was inactive.
On to `CCOC(=O)Cc1csc(NC(=S)NC(=O)C(C)(C)C)n1`, for which the activation in experiment [1] was 136% (active). For the same compound, the outcome in experiment [2], in experiment [3] and in experiment [4] was inactive.
As to `COc1ccc(C(=O)N2CCC(N3CCN(c4ccccc4)CC3)CC2)cc1`, the outcome in experiment [1], in experiment [2], in experiment [3] and in experiment [4] was inactive.
Turning to `Cc1cc(Cl)ccc1OCC(=O)N/N=C1\CC2C=CCC12` (centres undefined), the outcome in experiment [1], in experiment [2], in experiment [3] and in experiment [4] was inactive.
Consider `Cc1nc(NCc2cccnc2)c2c3c(sc2n1)CC(C)CC3` (centres undefined), for which the activation in experiment [1] is 299% (active). The potentiation in experiment [2] is 118% (active); in experiment [3], 352% (active). The result in experiment [4] was inactive.
Regarding `Cc1ccc(-c2nc3ncccc3o2)cc1NC(=O)c1cccnc1`, the outcome in experiment [1], in experiment [2], in experiment [3] and in experiment [4] was inactive.
Regarding `CC(=O)c1c(NC(=O)c2ccccc2)[nH]c(-c2ccccc2)nc1=S`, the activation in experiment [1] was 230% (active). Also, the values for the potentiation in experiment [2] and in experiment [3] were 67% (active) and 236% (active), respectively. Also, the result in experiment [4] was inactive.
On to `Cn1cccc1/C=N/n1c(-c2ccc(C(C)(C)C)cc2)n[nH]c1=S`, for which the outcome in experiment [1], in experiment [3] and in experiment [4] was inactive. Besides, the potentiation in experiment [2] is 266% (active).
For `CNc1nc(N)c([N+](=O)[O-])c(Nc2cccc(F)c2)n1`, the outcome in experiment [1], in experiment [2], in experiment [3] and in experiment [4] was inactive.
As for `O=C1CCC/C(=N\NC(=O)c2ccc(COc3cccc4cccnc34)cc2)C1`, the outcome in experiment [1], in experiment [2], in experiment [3] and in experiment [4] was inactive.
For `CCOC(=O)/C(C)=N/NC(=O)c1ccc([N+](=O)[O-])cc1`, the activation in experiment [1] was 328% (active). The potentiation in experiment [2] was 157% (active); in experiment [3] it was 349% (active). Further, the outcome in experiment [4] was inactive.
Take `O=c1[nH]c(=S)[nH]c2sc3c(c12)CCCCCC3`: in experiment [1], the activation is 138% (active). Also, the result in experiment [2], in experiment [3] and in experiment [4] was inactive.
Consider `O=C(c1c[nH]c(C(=O)C(Cl)(Cl)Cl)c1)c1ccc(F)cc1Cl`, for which the activation in experiment [1] is 145% (active). The potentiation in experiment [2] is 47% (active); in experiment [3] it was 160% (active). The outcome in experiment [4] was inactive.
In the case of `COc1ccc(N2CCN(S(=O)(=O)c3ccc(OC)c(C(=O)N4CCCCC4)c3)CC2)cc1`, the outcome in experiment [1], in experiment [2], in experiment [3] and in experiment [4] was inactive.
As to `COc1ccc(C)cc1-n1c(SCC(=O)Nc2cc(C)on2)nc2ccccc2c1=O`, the outcome in experiment [1], in experiment [2], in experiment [3] and in experiment [4] was inactive.
As to `Cc1ccc(-c2ccc(=O)n(Cc3cccc(Br)c3)n2)cc1`, the result in experiment [1], in experiment [2], in experiment [3] and in experiment [4] was inactive.
For the compound `CSc1ccc(/C=N/NC(=O)c2cccs2)cc1`, the result in experiment [1], in experiment [2], in experiment [3] and in experiment [4] was inactive.
On to `Cc1noc(C)c1COc1ccc(CC(=O)NCc2ccccc2)cc1`, for which the result in experiment [1], in experiment [2], in experiment [3] and in experiment [4] was inactive.
Take `N#C/C(=C\c1ccc(-c2ccccc2[N+](=O)[O-])o1)C(=O)Nc1nc(-c2cccs2)cs1`: the activation in experiment [1] is 208% (active). Moreover, the potentiation in experiment [2] was 56% (active); in experiment [3], 224% (active). For the same compound, the result in experiment [4] was inactive.
Regarding `CCOc1ccc(N=Nc2ccc(O)c3ncccc23)cc1`, the result in experiment [1], in experiment [3] and in experiment [4] was inactive. The potentiation in experiment [2] was 17.5% (active).
`C/C(=N/NC(=O)c1ccc(Br)o1)c1ccc(C)o1`: the result in experiment [1], in experiment [2], in experiment [3] and in experiment [4] was inactive.
As for `CCCCCCCC/C=C\CCCCCCCC(=O)O`, the activation in experiment [1] is 143% (active). In addition, the potentiation in experiment [2] was 51% (active). Besides, the result in experiment [3] and in experiment [4] was inactive.
`CN1C(=O)CC(N2CCN(CC(=O)N3CCCC3)CC2)C1=O` (centres undefined): the outcome in experiment [1], in experiment [2], in experiment [3] and in experiment [4] was inactive.
For the compound `O=C(CCN1CCc2ccccc2CC1)c1ccc2c(c1)OCCO2`, in experiment [1], the activation was 150% (active). Moreover, the results for the potentiation in experiment [2] and in experiment [3] were 38% (active) and 176% (active), respectively. Besides, in experiment [4], the outcome was inactive.
In the case of `C/C(CCc1oc2c(Br)cc(Br)cc2c1-c1ccc(C)o1)=N\O`, the result in experiment [1], in experiment [2], in experiment [3] and in experiment [4] was inactive.

The record behind these values is PubChem BioAssay.
